Data published in ChEMBL document CHEMBL1147105, “In vitro and in vivo activities of PD 0305970 and PD 0326448, new bacterial gyrase/topoisomerase inhibitors with potent antibacterial activities versus multidrug-resistant gram-positive and fastidious organism groups” (2007).
Converted amounts (≈) assume the structure as drawn.

What was measured:
[1] = test system: Enterococcus faecalis; test: Antibacterial activity against VanB-resistant Enterococcus faecalis; format: functional
Summary of the method: (§1)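 Broth microdilution MIC per CLSI guidelines, incubated at 35°C. Cation-adjusted Mueller-Hinton broth for nonfastidious organisms and staphylococci. Streptococci tested in the same broth with 3% lysed horse blood. Anaerobes tested in supplemented Brucella broth inside an anaerobe chamber (5% CO2, 5% H2, 90% N2), read after 48 h. Strains were mainly recent clinical isolates with confirmed identity.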

[2] = test system: Enterococcus faecium; test: Antibacterial activity against Enterococcus faecium; format: functional; summary of the method: as §1
[3] = test system: Enterococcus faecium; test: Antibacterial activity against VanB-resistant Enterococcus faecium; format: functional; summary of the method: as §1
[4] = test system: Enterococcus casseliflavus; test: Antibacterial activity against Enterococcus casseliflavus; format: functional
[5] = test system: Enterococcus gallinarum; test: Antibacterial activity against Enterococcus gallinarum; format: functional
[6] = test system: Corynebacterium jeikeium; test: Antibacterial activity against Corynebacterium jeikeium; format: functional
Summary of the method: (§2)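 Broth microdilution MIC following CLSI guidelines, in cation-adjusted Mueller-Hinton broth containing 3% lysed horse blood, incubated at 35°C. Clinical isolates with identity confirmed. Reported as MIC range, MIC50 and MIC90.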

[7] = test system: Corynebacterium sp.; test: Antibacterial activity against Corynebacterium sp.; format: functional; summary of the method: as §2
[8] = test system: Haemophilus influenzae; test: Antibacterial activity against beta-lactamase negative Haemophilus influenzae; format: functional
Summary of the method: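 Broth microdilution MIC following CLSI guidelines, in Haemophilus test medium at 35°C.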

[9] = test system: Legionella pneumophila; test: Antibacterial activity against Legionella pneumophila; format: functional
Summary of the method: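 Broth microdilution MIC per CLSI guidelines, run in buffered yeast extract α-ketoglutarate broth at 35°C and read after 48 h.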

[10] = test system: Moraxella catarrhalis; test: Antibacterial activity against beta-lactamase positive Moraxella catarrhalis; format: functional
[11] = test system: Citrobacter koseri; test: Antibacterial activity against Citrobacter diversus; format: functional
Summary of the method: (§3)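 Broth microdilution MIC following CLSI guidelines, in cation-adjusted Mueller-Hinton broth, incubated at 35°C. Recent clinical isolates and reference strains, with identity confirmed by automated and standard microbiological methods. Results reported as MIC range, MIC50 and MIC90.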

[12] = test system: Citrobacter freundii; test: Antibacterial activity against Citrobacter freundii; format: functional; summary of the method: as §3
[13] = test system: Escherichia coli; test: Antibacterial activity against Escherichia coli; format: functional; summary of the method: as §3
[14] = test system: Klebsiella pneumoniae; test: Antibacterial activity against Klebsiella pneumoniae; format: functional; summary of the method: as §3
[15] = test system: Salmonella typhimurium; test: Antibacterial activity against Salmonella enterica serovar Typhimurium; format: functional, Salmonella enterica subsp. enterica serovar Typhimurium; summary of the method: as §3
[16] = test system: Shigella sonnei; test: Antibacterial activity against Shigella sonnei; format: functional; summary of the method: as §3
[17] = test system: Serratia marcescens; test: Antibacterial activity against Serratia marcescens; format: functional; summary of the method: as §3
[18] = test system: Acinetobacter sp.; test: Antibacterial activity against Acinetobacter sp.; format: functional; summary of the method: as §3
[19] = test system: Burkholderia cepacia; test: Antibacterial activity against Burkholderia cepacia; format: functional; summary of the method: as §3
[20] = test system: Pseudomonas aeruginosa; test: Antibacterial activity against Pseudomonas aeruginosa; format: functional; summary of the method: as §3
[21] = test system: Stenotrophomonas maltophilia; test: Antibacterial activity against Stenotrophomonas maltophilia; format: functional; summary of the method: as §3
[22] = test system: Actinomyces sp.; test: Antibacterial activity against Actinomyces sp.; format: functional
[23] = test system: Fusobacterium sp.; test: Antibacterial activity against Fusobacterium sp.; format: functional
Summary of the method: (§4)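 Anaerobic broth microdilution MIC following CLSI guidelines, in supplemented Brucella broth. Run in an anaerobe chamber under 5% CO2, 5% H2 and 90% N2 at 35°C, and read after 48 h. Reported as MIC range, MIC50 and MIC90.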

[24] = test system: Peptostreptococcus anaerobius; test: Antibacterial activity against Peptostreptococcus anaerobius; format: functional; summary of the method: as §4
[25] = test system: Finegoldia magna; test: Antibacterial activity against Peptostreptococcus magnus; format: functional; summary of the method: as §4
[26] = test system: Streptococcus pyogenes; test: Antibacterial activity against Streptococcus pyogenes; format: functional
Summary of the method: (§5)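 Broth microdilution MIC following CLSI guidelines, in cation-adjusted Mueller-Hinton broth with 3% lysed horse blood. Plates incubated at 35°C. Clinical isolates and reference strains, with identity confirmed by standard microbiological methods.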

[27] = test system: Clostridium perfringens; test: Antibacterial activity against Clostridium perfringens; format: functional; summary of the method: as §1
[28] = test system: Fusobacterium nucleatum; test: Antibacterial activity against Fusobacterium nucleatum; format: functional; summary of the method: as §4
[29] = test system: Clostridioides difficile; test: Antibacterial activity against Clostridium difficile; format: functional; summary of the method: as §4
[30] = test system: Bacteroides thetaiotaomicron; test: Antibacterial activity against Bacteroides thetaiotaomicron; format: functional; summary of the method: as §4
[31] = test system: Bacteroides fragilis; test: Antibacterial activity against Bacteroides fragilis; format: functional; summary of the method: as §4
[32] = test system: Staphylococcus aureus; test: Antibacterial activity against oxacillin-resistant Staphylococcus aureus; format: functional; summary of the method: as §1
[33] = test system: Staphylococcus aureus; test: Antibacterial activity against vancomycin-intermediate Staphylococcus aureus; format: functional; summary of the method: as §1
[34] = test system: Staphylococcus epidermidis; test: Antibacterial activity against oxacillin-resistant Staphylococcus epidermidis; format: functional; summary of the method: as §1
[35] = test system: Staphylococcus haemolyticus; test: Antibacterial activity against Staphylococcus haemolyticus; format: functional; summary of the method: as §2
[36] = test system: Staphylococcus warneri; test: Antibacterial activity against Staphylococcus warneri; format: functional; summary of the method: as §3
[37] = test system: Alloiococcus otitis; test: Antibacterial activity against Alloiococcus otitidis; format: functional
Summary of the method: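 MIC by broth microdilution following CLSI guidelines, in cation-adjusted Mueller-Hinton broth with 3% lysed horse blood. Incubated at 35°C and read after 48 h. Reported as MIC range, MIC50 and MIC90.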

[38] = test system: Streptococcus equinus; test: Antibacterial activity against Streptococcus bovis; format: functional; summary of the method: as §5
[39] = test system: Streptococcus sanguinis; test: Antibacterial activity against Streptococcus sanguis; format: functional; summary of the method: as §5
[40] = test system: Streptococcus pneumoniae; test: Antibacterial activity against penicillin-susceptible Streptococcus pneumoniae; format: functional; summary of the method: as §1
[41] = test system: Streptococcus pneumoniae; test: Antibacterial activity against levofloxacin-resistant Streptococcus pneumoniae; format: functional; summary of the method: as §1
[42] = test system: Enterococcus faecalis; test: Antibacterial activity against Enterococcus faecalis; format: functional; summary of the method: as §1
[43] = test system: Enterococcus faecalis; test: Antibacterial activity against VanA-resistant Enterococcus faecalis; format: functional; summary of the method: as §1
[44] = test system: Prevotella bivia; test: Antibacterial activity against Prevotella bivia; format: functional; summary of the method: as §4
[45] = test system: Prevotella melaninogenica; test: Antibacterial activity against Prevotella melaninogenica; format: functional; summary of the method: as §4
[46] = test system: Prevotella sp.; test: Antibacterial activity against Prevotella sp.; format: functional; summary of the method: as §4
[47] = test system: Streptococcus mitis; test: Antibacterial activity against Streptococcus mitis; format: functional; summary of the method: as §5
[48] = test system: Streptococcus viridans; test: Antibacterial activity against Streptococcus viridans; format: functional; summary of the method: as §5
[49] = test system: Salmonella enteritidis; test: Antibacterial activity against Salmonella enterica serovar Enteritidis; format: functional, Salmonella enterica subsp. enterica serovar Enteritidis; summary of the method: as §3

SMILES: COc1c(N2CCNC(C)C2)c(F)cc2c(=O)c(C(=O)O)cn(C3CC3)c12 (centres undefined) [GATIFLOXACIN]
- MIC50 [1]: 8 µg/mL (≈ 21.3 µM)
- MIC90 [1]: 16 µg/mL (≈ 42.6 µM)
- MIC50 [2]: 8 µg/mL (≈ 21.3 µM)
- MIC90 [2]: 64 µg/mL (≈ 170 µM)
- MIC [3]: 2 µg/mL (≈ 5.33 µM)
- MIC50 [4]: 0.5 µg/mL (≈ 1.33 µM)
- MIC90 [4]: 1 µg/mL (≈ 2.66 µM)
- MIC50 [5]: 0.5 µg/mL (≈ 1.33 µM)
- MIC90 [5]: 1 µg/mL (≈ 2.66 µM)
- MIC50 [6]: 0.125 µg/mL (≈ 0.333 µM)
- MIC90 [6]: 0.5 µg/mL (≈ 1.33 µM)
- MIC50 [7]: 0.25 µg/mL (≈ 0.666 µM)
- MIC90 [7]: 32 µg/mL (≈ 85.2 µM)
- MIC50 [8]: 8 ng/mL (≈ 0.0213 µM)
- MIC90 [8]: 0.015 µg/mL (≈ 0.04 µM)
- MIC50 [9]: 8 ng/mL (≈ 0.0213 µM)
- MIC90 [9]: 8 ng/mL (≈ 0.0213 µM)
- MIC50 [10]: 0.03 µg/mL (≈ 0.0799 µM)
- MIC90 [10]: 0.06 µg/mL (≈ 0.16 µM)
- MIC50 [11]: 0.03 µg/mL (≈ 0.0799 µM)
- MIC90 [11]: 0.06 µg/mL (≈ 0.16 µM)
- MIC50 [12]: 0.25 µg/mL (≈ 0.666 µM)
- MIC90 [12]: 16 µg/mL (≈ 42.6 µM)
- MIC50 [13]: 0.03 µg/mL (≈ 0.0799 µM)
- MIC90 [13]: 1 µg/mL (≈ 2.66 µM)
- MIC50 [14]: 0.06 µg/mL (≈ 0.16 µM)
- MIC90 [14]: 0.5 µg/mL (≈ 1.33 µM)
- MIC50 [15]: 0.03 µg/mL (≈ 0.0799 µM)
- MIC90 [15]: 0.06 µg/mL (≈ 0.16 µM)
- MIC50 [16]: 0.03 µg/mL (≈ 0.0799 µM)
- MIC90 [16]: 0.06 µg/mL (≈ 0.16 µM)
- MIC50 [17]: 0.25 µg/mL (≈ 0.666 µM)
- MIC90 [17]: 4 µg/mL (≈ 10.7 µM)
- MIC50 [18]: 0.03 µg/mL (≈ 0.0799 µM)
- MIC90 [18]: 16 µg/mL (≈ 42.6 µM)
- MIC50 [19]: 4 µg/mL (≈ 10.7 µM)
- MIC90 [19]: 16 µg/mL (≈ 42.6 µM)
- MIC50 [20]: 1 µg/mL (≈ 2.66 µM)
- MIC90 [20]: 64 µg/mL (≈ 170 µM)
- MIC50 [21]: 1 µg/mL (≈ 2.66 µM)
- MIC90 [21]: 8 µg/mL (≈ 21.3 µM)
- MIC [22]: 0.125 µg/mL (≈ 0.333 µM)
- MIC [23]: 0.015 µg/mL (≈ 0.04 µM)
- MIC [24]: 0.06 µg/mL (≈ 0.16 µM)
- MIC [25]: 0.06 µg/mL (≈ 0.16 µM)
- MIC50 [26]: 0.25 µg/mL (≈ 0.666 µM)
- MIC90 [26]: 0.5 µg/mL (≈ 1.33 µM)
- MIC50 [27]: 0.5 µg/mL (≈ 1.33 µM)
- MIC90 [27]: 0.5 µg/mL (≈ 1.33 µM)
- MIC [28]: 0.015 µg/mL (≈ 0.04 µM)
- MIC50 [29]: 0.5 µg/mL (≈ 1.33 µM)
- MIC90 [29]: 0.5 µg/mL (≈ 1.33 µM)
- MIC50 [30]: 4 µg/mL (≈ 10.7 µM)
- MIC90 [30]: 16 µg/mL (≈ 42.6 µM)
- MIC50 [31]: 1 µg/mL (≈ 2.66 µM)
- MIC90 [31]: 8 µg/mL (≈ 21.3 µM)
- MIC50 [32]: 4 µg/mL (≈ 10.7 µM)
- MIC90 [32]: 8 µg/mL (≈ 21.3 µM)
- MIC [33]: 8 µg/mL (≈ 21.3 µM)
- MIC50 [34]: 2 µg/mL (≈ 5.33 µM)
- MIC90 [34]: 32 µg/mL (≈ 85.2 µM)
- MIC50 [35]: 0.125 µg/mL (≈ 0.333 µM)
- MIC90 [35]: 4 µg/mL (≈ 10.7 µM)
- MIC [36]: 0.125 µg/mL (≈ 0.333 µM)
- MIC50 [37]: 0.06 µg/mL (≈ 0.16 µM)
- MIC90 [37]: 0.06 µg/mL (≈ 0.16 µM)
- MIC50 [38]: 1 µg/mL (≈ 2.66 µM)
- MIC90 [38]: 1 µg/mL (≈ 2.66 µM)
- MIC50 [39]: 0.5 µg/mL (≈ 1.33 µM)
- MIC90 [39]: 0.5 µg/mL (≈ 1.33 µM)
- MIC50 [40]: 0.25 µg/mL (≈ 0.666 µM)
- MIC90 [40]: 0.5 µg/mL (≈ 1.33 µM)
- MIC50 [41]: 4 µg/mL (≈ 10.7 µM)
- MIC90 [41]: 4 µg/mL (≈ 10.7 µM)
- MIC50 [42]: 8 µg/mL (≈ 21.3 µM)
- MIC90 [42]: 16 µg/mL (≈ 42.6 µM)
- MIC [43]: 8 µg/mL (≈ 21.3 µM)
- MIC50 [44]: 0.25 µg/mL (≈ 0.666 µM)
- MIC90 [44]: 0.5 µg/mL (≈ 1.33 µM)
- MIC50 [45]: 0.25 µg/mL (≈ 0.666 µM)
- MIC90 [45]: 0.5 µg/mL (≈ 1.33 µM)
- MIC50 [46]: 0.25 µg/mL (≈ 0.666 µM)
- MIC90 [46]: 0.5 µg/mL (≈ 1.33 µM)
- MIC50 [47]: 0.5 µg/mL (≈ 1.33 µM)
- MIC90 [47]: 0.5 µg/mL (≈ 1.33 µM)
- MIC50 [48]: 0.5 µg/mL (≈ 1.33 µM)
- MIC90 [48]: 0.5 µg/mL (≈ 1.33 µM)
- MIC50 [49]: 0.03 µg/mL (≈ 0.0799 µM)
- MIC90 [49]: 0.06 µg/mL (≈ 0.16 µM)
